From publication PMC4306626 (Journal of chromatography. B, Analytical technologies in …, 2015)
“And” between values parts separate entries of the source, which are not always exact repeats. Equal values may be shown once.

Key:
[1] = Pharmacokinetics in nude mice after single IP or PO dose; type: in vivo, athymic nude (Nu/Nu) mice; conditions: for AUC0-t/Dose: n=4; for AUC(0-t) / Cmax / MRT / Vd/F / MRT inf / Tmax / half-life / AUC(0-inf): female, athymic nude (Nu/Nu), mouse, plasma
Summary of the method: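 Female athymic nude mice, 3–4 weeks old, received a single 0.1 mL dose at 10, 20 or 40 mg/kg, given IP or by oral gavage. Vehicle was cremophor:ethanol:PBS (12.5:12.5:75). Four to five mice per group were killed at 0.5, 1, 4, 8 and 12 h. Cardiac blood went into sodium citrate on ice. Plasma was protein-precipitated with internal standard and assayed by UPLC/MS/MS (5–1000 ng/mL). Pooled non-compartmental analysis used linear/log-linear trapezoids.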

metastatic cancer cells [2] = conditions: cited from earlier work
murine melanoma cell = conditions: cited from earlier work
metastatic cancer cells [3] = conditions: higher concentrations; cited from earlier work
Akt and Jun kinase (JNK) = conditions: breast and prostate cancer cell lines; cited from earlier work
human leukemic cell = conditions: cited from earlier work

**Q.** For `CCn1c2ccccc2c2cc(Nc3ccnc(NCCCN4CCOCC4)n3)ccc21` [EHop-016, (N4-(9-Ethyl-9H-carbazol-3-yl)-N2-(3-morpholin-4-yl-propyl)-pyrimidine-2,4-diamine)], which AUC0-t/Dose ([1]; PO, 20 mg/kg) is on record?
**A.** 12.85 ± 3.11

**Q.** What about the Cl/F ([1]; PO, 40 mg/kg) of the same molecule?
**A.** 1251.4 mL/h and 1251.4 ± 388.1 mL/h

**Q.** What about the “Frel (relative bioavailability, PO to IP)” value ([1]; PO, 40 mg/kg) of the same molecule?
**A.** 26.0 ± 3.1%

**Q.** What about the Lambda-z ([1]; PO, 40 mg/kg) of the same molecule?
**A.** .12 ± .001 hr ^−1

**Q.** And the AUC0-t/Dose ([1]; PO, 40 mg/kg)?
**A.** 12.17 ± 2.9

**Q.** What about the “clearance (Cl/F)” value ([1]; PO, range over doses) of the same molecule?
**A.** 1251 to 1315 mL/h

**Q.** And the “elimination half-life (t1/2)” value ([1]; PO, range over the tested doses)?
**A.** 3.44 to 5.87 h

**Q.** And the Vss ([1]; after IP doses, approximately)?
**A.** 65 to 72 L/kg BW

**Q.** What about the AUC(0-t) ([1]; ip) of the same molecule?
**A.** 328 to 1870 ng·h/mL

**Q.** What about the Cmax ([1]; ip) of the same molecule?
**A.** 163 to 835 ng/mL

**Q.** And the MRT ([1]; ip)?
**A.** 4.21 to 6.75 h

**Q.** What about the Vd/F ([1]; ip) of the same molecule?
**A.** 2.2 to 4.1 L

**Q.** And the AUC(0-t) ([1]; ip, 10 mg/kg)?
**A.** 328 ± 42.1 ng·h/mL

**Q.** And the Cmax ([1]; ip, 10 mg/kg)?
**A.** 163 ± 17.7 ng/mL

**Q.** What about the MRT inf ([1]; ip, 10 mg/kg) of the same molecule?
**A.** 6.75 ± 0.27 h

**Q.** And the Tmax ([1]; ip, 10 mg/kg)?
**A.** 0.5 h

**Q.** And the Vd/F ([1]; ip, 10 mg/kg)?
**A.** 4.09 ± 0.297 L

**Q.** What about the half-life ([1]; ip, 10 mg/kg, t1/2, IP) of the same molecule?
**A.** 5.73 ± 0.43 h

**Q.** What about the AUC(0-t) ([1]; ip, 20 mg/kg) of the same molecule?
**A.** 768 ± 70.6 ng·h/mL

**Q.** What about the Cmax ([1]; ip, 20 mg/kg) of the same molecule?
**A.** 455 ± 50.3 ng/mL

**Q.** What about the MRT inf ([1]; ip, 20 mg/kg) of the same molecule?
**A.** 4.73 ± 0.27 h

**Q.** And the Tmax ([1]; ip, 20 mg/kg)?
**A.** 0.5 h

**Q.** And the Vd/F ([1]; ip, 20 mg/kg)?
**A.** 3.12 ± 0.0927 L

**Q.** And the half-life ([1]; ip, 20 mg/kg, t1/2, IP)?
**A.** 4.66 ± 0.35 h

**Q.** What about the AUC(0-inf) ([1]; ip, 40 mg/kg) of the same molecule?
**A.** 328 to 1870 ng·h/mL

**Q.** What about the AUC(0-t) ([1]; ip, 40 mg/kg) of the same molecule?
**A.** 1870 ± 217 ng·h/mL

**Q.** What about the Cmax ([1]; ip, 40 mg/kg) of the same molecule?
**A.** 834 ± 88.9 ng/mL

**Q.** And the MRT inf ([1]; ip, 40 mg/kg)?
**A.** 4.21 ± 0.14 h

**Q.** What about the Tmax ([1]; ip, 40 mg/kg) of the same molecule?
**A.** 0.5 h

**Q.** What about the Vd/F ([1]; ip, 40 mg/kg) of the same molecule?
**A.** 2.16 ± 0.337 L

**Q.** And the half-life ([1]; ip, 40 mg/kg, t1/2, IP)?
**A.** 3.79 ± 0.12 h

**Q.** And the Tmax ([1]; other: intraperitoneal and oral, 20 mg/kg)?
**A.** 0.5 h

**Q.** And the AUC(0-t) ([1]; po)?
**A.** 134 to 487 ng·h/mL

**Q.** What about the Cmax ([1]; po) of the same molecule?
**A.** 26 to 90 ng/mL

**Q.** And the MRT ([1]; po)?
**A.** 6.59 to 8.76 h

**Q.** And the Vd/F ([1]; po)?
**A.** 6.5 to 10.6 L

**Q.** And the AUC(0-t) ([1]; po, 10 mg/kg)?
**A.** 134 ± 22.5 ng·h/mL

**Q.** What about the Cmax ([1]; po, 10 mg/kg) of the same molecule?
**A.** 26.1 ± 10.1 ng/mL

**Q.** What about the MRT inf ([1]; po, 10 mg/kg) of the same molecule?
**A.** 6.59 ± 0.37 h

**Q.** What about the Tmax ([1]; po, 10 mg/kg) of the same molecule?
**A.** 0.5 h

**Q.** And the Vd/F ([1]; po, 10 mg/kg)?
**A.** 6.53 ± 1.78 L

**Q.** And the half-life ([1]; po, 10 mg/kg, t1/2, PO)?
**A.** 3.44 ± 0.15 h

**Q.** What about the AUC(0-t) ([1]; po, 20 mg/kg) of the same molecule?
**A.** 257 ± 62.3 ng·h/mL

**Q.** What about the Cmax ([1]; po, 20 mg/kg) of the same molecule?
**A.** 35.1 ± 11 ng/mL

**Q.** What about the Tmax ([1]; po, 20 mg/kg) of the same molecule?
**A.** 1 h

**Q.** And the AUC(0-inf) ([1]; po, 40 mg/kg)?
**A.** 133 to 487 ng·h/mL

**Q.** What about the AUC(0-t) ([1]; po, 40 mg/kg) of the same molecule?
**A.** 487 ± 116 ng·h/mL

**Q.** And the Cmax ([1]; po, 40 mg/kg)?
**A.** 89.7 ± 17.6 ng/mL

**Q.** What about the MRT inf ([1]; po, 40 mg/kg) of the same molecule?
**A.** 8.76 ± 0.43 h

**Q.** And the Tmax ([1]; po, 40 mg/kg)?
**A.** 0.5 h

**Q.** What about the Vd/F ([1]; po, 40 mg/kg) of the same molecule?
**A.** 10.6 ± 3.39 L

**Q.** And the half-life ([1]; po, 40 mg/kg, t1/2, PO)?
**A.** 5.87 ± 0.06 h

**Q.** What about the “share of the drug in the bloodstream” value ([1]; suggested by Vss values) of the same molecule?
**A.** < 1%

**Q.** What about the “Rac-directed lamellipodia formation and directed cell migration” value (metastatic cancer cells [2]) of the same molecule?
**A.** inhibit

**Q.** And the “murine melanoma cell migration” value (murine melanoma cell)?
**A.** inhibits

**Q.** And the “concentration at which apoptosis is activated” value (metastatic cancer cells [3])?
**A.** > 10 µM

**Q.** And the “concentration at which cell viability is reduced” value (metastatic cancer cells [3])?
**A.** > 10 µM

**Q.** And the “Akt and Jun kinase (JNK) activities” value (Akt and Jun kinase (JNK))?
**A.** decreased

**Q.** And the “human leukemic cell growth” value (human leukemic cell)?
**A.** inhibits
